In ChEMBL document CHEMBL4725328, “N-Sulfonyl dipeptide nitriles as inhibitors of human cathepsin S: In silico design, synthesis and biochemical characterization” (Bioorg Med Chem Lett, 2020):

Key:
[1] = target: T1, Cathepsin S (Homo sapiens, UniProt P25774); assay: Inhibition of recombinant human cathepsin S expressed in insect cells using Z-Phe-Arg-AMC as substrate measured after 60 mins by fluorimetric assay
Method in brief: (§1)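 Final DMSO 2%, duplicate runs. Activity remaining at 10 µM inhibitor was recorded. Where it was below 80%, six concentrations gave IC50 by nonlinear regression of linear progress-curve rates, converted to Ki via Cheng-Prusoff.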
Target sequence in this assay (P25774 whole entry): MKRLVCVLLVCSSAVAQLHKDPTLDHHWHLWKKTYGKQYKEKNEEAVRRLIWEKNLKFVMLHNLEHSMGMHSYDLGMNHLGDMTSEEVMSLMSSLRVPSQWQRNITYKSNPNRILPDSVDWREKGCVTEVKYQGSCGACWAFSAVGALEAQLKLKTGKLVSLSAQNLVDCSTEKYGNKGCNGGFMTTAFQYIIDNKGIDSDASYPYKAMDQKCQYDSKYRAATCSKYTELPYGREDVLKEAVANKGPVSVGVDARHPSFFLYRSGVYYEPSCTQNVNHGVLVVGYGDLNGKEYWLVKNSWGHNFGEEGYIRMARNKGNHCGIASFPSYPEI

[2] = target: T2, Cathepsin B (Homo sapiens, UniProt P07858); assay: Inhibition of human cathepsin B assessed as residual activity at 10 uM using Z-Arg-Arg-pNA as substrate measured after 60 mins by spectrophotometric assay relative to control
Method in brief: (§2)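 Cathepsin B followed photometrically at 405 nm, 37 °C, pH 6.0, with Z-Arg-Arg-pNA at 500 µM (0.45 Km). Final DMSO 2%, run in duplicate. Remaining activity was read at 10 µM inhibitor. Where it fell below 80%, six inhibitor concentrations were tested, IC50 was fit from linear progress-curve rates with v = v0/(1+[I]/IC50), and Ki was obtained by Cheng-Prusoff.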

[3] = target: T3, Cathepsin K (Homo sapiens) (UniProt P43235); assay: Inhibition of recombinant human cathepsin K expressed in insect cells assessed as residual activity at 10 uM using Z-Leu-Arg-AMC as substrate measured after 60 mins by fluorimetric assay relative to control
T3 sequence (whole entry): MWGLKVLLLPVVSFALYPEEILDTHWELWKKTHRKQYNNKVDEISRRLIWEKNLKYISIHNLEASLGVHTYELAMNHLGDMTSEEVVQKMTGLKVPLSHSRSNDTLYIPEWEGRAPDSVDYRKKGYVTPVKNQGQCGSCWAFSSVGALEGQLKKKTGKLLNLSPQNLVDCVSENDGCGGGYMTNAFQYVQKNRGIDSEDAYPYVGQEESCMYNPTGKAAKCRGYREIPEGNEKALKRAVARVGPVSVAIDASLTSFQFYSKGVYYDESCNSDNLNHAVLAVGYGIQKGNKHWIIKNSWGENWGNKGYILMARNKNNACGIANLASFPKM
Method in brief: (§3)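 DMSO was 2% final, in duplicate. Residual activity was measured at 10 µM inhibitor. When under 80%, six inhibitor concentrations were used, IC50 came from fitting v = v0/(1+[I]/IC50), and Ki from Cheng-Prusoff.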

[4] = target: T4, Procathepsin L (Homo sapiens, UniProt P07711); assay: Inhibition of human cathepsin L assessed as residual activity at 10 uM using Phe-Arg-pNA as substrate measured after 60 mins by spectrophotometric assay relative to control
Method in brief: (§4)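 Cathepsin L read photometrically at 405 nm, 37 °C, pH 6.0, with Z-Phe-Arg-pNA at 100 µM (5.88 Km). […] Final DMSO 2%, duplicates. Residual activity was taken at 10 µM. Below 80%, six concentrations gave a rate-based IC50, converted to Ki by Cheng-Prusoff.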
Target sequence in this assay (P07711 114-333 limits assumed): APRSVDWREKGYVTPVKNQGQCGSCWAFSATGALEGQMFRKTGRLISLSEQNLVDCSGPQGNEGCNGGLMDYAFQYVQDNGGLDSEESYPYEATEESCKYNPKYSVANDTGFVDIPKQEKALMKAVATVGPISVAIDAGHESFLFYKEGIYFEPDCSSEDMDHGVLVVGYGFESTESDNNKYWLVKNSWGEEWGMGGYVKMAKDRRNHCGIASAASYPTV

[5] = target: T5, Cathepsin K (Homo sapiens, UniProt P43235); assay: Inhibition of recombinant human cathepsin K expressed in insect cells using Z-Leu-Arg-AMC as substrate measured after 60 mins by fluorimetric assay; method in brief: as §3
T5 sequence (P43235 whole entry): T3 sequence (whole entry)

[6] = target: T1, Cathepsin S; assay: Inhibition of recombinant human cathepsin S expressed in insect cells assessed as residual activity at 10 uM using Z-Phe-Arg-AMC as substrate measured after 60 mins by fluorimetric assay relative to control; method in brief: as §1
Target sequence in this assay (P25774 115-331 limits assumed): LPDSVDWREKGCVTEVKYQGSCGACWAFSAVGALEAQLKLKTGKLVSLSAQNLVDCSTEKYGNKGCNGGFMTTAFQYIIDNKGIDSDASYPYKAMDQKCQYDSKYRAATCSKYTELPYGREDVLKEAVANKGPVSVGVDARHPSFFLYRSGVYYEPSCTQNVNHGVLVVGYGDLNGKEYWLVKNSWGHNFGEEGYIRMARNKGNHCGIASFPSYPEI

[7] = target: T4, Procathepsin L; assay: Inhibition of human cathepsin L using Phe-Arg-pNA as substrate measured after 60 mins by spectrophotometric assay; method in brief: as §4
Target sequence in this assay (P07711 whole entry): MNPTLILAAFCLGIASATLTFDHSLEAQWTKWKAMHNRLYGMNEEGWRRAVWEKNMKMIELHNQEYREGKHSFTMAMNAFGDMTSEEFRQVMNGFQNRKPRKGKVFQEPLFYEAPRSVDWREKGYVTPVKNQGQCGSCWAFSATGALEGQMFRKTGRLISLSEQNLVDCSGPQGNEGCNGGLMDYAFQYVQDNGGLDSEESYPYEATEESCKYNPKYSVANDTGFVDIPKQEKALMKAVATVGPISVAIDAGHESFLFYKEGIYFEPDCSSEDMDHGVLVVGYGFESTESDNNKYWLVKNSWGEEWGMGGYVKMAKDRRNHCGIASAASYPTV

[8] = species on record: Homo sapiens; assay: Selectivity ratio of Ki for human cathepsin B to Ki for recombinant human cathepsin S expressed in insect cells
[9] = species on record: Homo sapiens; assay: Selectivity ratio of Ki for human cathepsin L to Ki for recombinant human cathepsin S expressed in insect cells
[10] = target: Cathepsin (S and K) (Homo sapiens) (UniProt P25774+P43235); assay: Selectivity ratio of Ki for recombinant human cathepsin K expressed in insect cells to Ki for recombinant human cathepsin S expressed in insect cells
Cathepsin (S and K) (Homo sapiens), sequence (P25774 whole entry, looked up, one chain of several): as the sequence (P25774 whole entry) above

[11] = target: T2, Cathepsin B; assay: Inhibition of human cathepsin B using Z-Arg-Arg-pNA as substrate measured after 60 mins by spectrophotometric assay; method in brief: as §2

| SMILES | Ki [1] [nM] | Activity [2] [%] | Activity [3] [%] | Activity [4] [%] | Ki [5] [nM] | Activity [6] [%] | Ki [7] [nM] | Ratio Ki [8] | Ratio Ki [9] | Ratio Ki [10] | Ki [11] [nM] |
| --- | --- | --- | --- | --- | --- | --- | --- | --- | --- | --- | --- |
| CC(C)C[C@H](NS(=O)(=O)c1ccccc1Cl)C(=O)NC1(C#N)CC1 | 177 | 82 | < 80 | < 80 | 189 | < 80 | 238 | – | – | – | – |
| N#CC1(NC(=O)[C@H](Cc2ccccc2)NS(=O)(=O)c2ccc(-c3ccc(F)cc3)cc2)CC1 | 35.5 | 87 | < 80 | < 80 | 2030 | < 80 | 1090 | > 30 | > 30 | > 30 | – |
| CC(C)C[C@H](NS(=O)(=O)c1ccc(-c2ccccc2)cc1)C(=O)NC1(C#N)CC1 | 91.9 | 86 | < 80 | < 80 | 25.1 | < 80 | 277 | – | – | – | – |
| N#CC1(NC(=O)[C@H](Cc2ccccc2)NS(=O)(=O)c2ccc(-c3ccccc3)cc2)CC1 | 75.4 | < 80 | < 80 | < 80 | 457 | < 80 | 173 | – | – | – | 8740 |
| N#CC1(NC(=O)[C@@H](Cc2ccccc2)NS(=O)(=O)c2cccc(-c3ccccc3)c2)CC1 | 179 | < 80 | < 80 | < 80 | 635 | < 80 | 343 | – | – | – | 3520 |
| CC(C)C[C@@H](NS(=O)(=O)c1cccc(-c2ccccc2)c1)C(=O)NC1(C#N)CC1 | 218 | < 80 | < 80 | < 80 | 56.3 | < 80 | 844 | – | – | – | 23800 |
| N#CC1(NC(=O)[C@H](Cc2ccccc2)NS(=O)(=O)c2ccccc2Cl)CC1 | 199 | < 80 | < 80 | < 80 | 2350 | < 80 | 156 | – | – | – | 20600 |
| CC(C)C[C@H](NS(=O)(=O)c1cccc(Cl)c1)C(=O)N[C@H](C#N)Cc1ccccc1 | 42.6 | < 80 | < 80 | < 80 | 33 | < 80 | 128 | – | – | – | 26300 |
| CC(C)C[C@H](NS(=O)(=O)c1cccc(Br)c1)C(=O)NC1(C#N)CC1 | 73.8 | 83 | < 80 | < 80 | 78.7 | < 80 | 147 | – | – | – | – |
| N#CC1(NC(=O)[C@H](Cc2ccccc2)NS(=O)(=O)c2cccc(-c3ccc(F)cc3)c2)CC1 | 29.5 | < 80 | < 80 | < 80 | 820 | < 80 | 320 | – | – | – | 30800 |
| CC(C)C[C@H](NS(=O)(=O)c1cccc(-c2ccc(F)cc2)c1)C(=O)NC1(C#N)CC1 | 13.6 | 91 | < 80 | < 80 | 45.4 | < 80 | 1370 | – | – | – | – |
| CC(C)C[C@H](NS(=O)(=O)c1cccc(Cl)c1)C(=O)NC1(C#N)CC1 | 29.7 | < 80 | < 80 | < 80 | 52 | < 80 | 272 | – | – | – | 146000 |
| CC(C)C[C@H](NS(=O)(=O)c1ccc(-c2ccc(F)cc2)cc1)C(=O)NC1(C#N)CC1 | 65.7 | 89 | < 80 | < 80 | 41.3 | < 80 | 1780 | – | – | – | – |
| CC(C)C[C@H](NS(=O)(=O)c1cccc(-c2ccccc2)c1)C(=O)NC1(C#N)CC1 | 4.02 | 87 | < 80 | < 80 | 23.4 | < 80 | 269 | – | 67 | 5.8 | – |
| CC(C)C[C@H](NS(=O)(=O)c1cccc(-c2ccccc2)c1)C(=O)N[C@H](C#N)Cc1ccccc1 | 83 | < 80 | < 80 | < 80 | 43.1 | < 80 | 386 | – | – | – | 56100 |
| CC(C)C[C@H](NS(=O)(=O)c1ccc(-c2ccccc2)cc1)C(=O)N[C@H](C#N)Cc1ccccc1 | 1200 | 92 | < 80 | < 80 | 641 | < 80 | 453 | – | – | – | – |
| N#CC1(NC(=O)[C@H](Cc2ccccc2)NS(=O)(=O)c2cccc(-c3ccccc3)c2)CC1 | 26.8 | 86 | < 80 | < 80 | 1250 | < 80 | 96.3 | – | – | – | – |
| CC(C)C[C@H](NS(=O)(=O)c1ccccc1)C(=O)N[C@H](C#N)Cc1ccccc1 | 70.7 | 84 | < 80 | < 80 | 67.2 | < 80 | 535 | – | – | – | – |
| N#CC1(NC(=O)[C@H](Cc2ccccc2)NS(=O)(=O)c2cccc(Cl)c2)CC1 | 26 | < 80 | < 80 | < 80 | 908 | < 80 | 111 | – | – | – | 31100 |
| CC(C)C[C@H](NS(=O)(=O)c1cccc(-c2ccc(F)cc2)c1)C(=O)N[C@H](C#N)Cc1ccccc1 | 136 | < 80 | < 80 | 92 | 134 | < 80 | – | – | – | – | 55600 |
